In PMC3349182 (British Journal of Cancer, 2012):

Tested on: patients with advanced, refractory solid tumours
Test: Phase I dose escalation: toxicity
Assay type: in vivo, human
Details: treatment-related
Summary of the method: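 Oral dosing was once daily in 28-day cycles, escalating by an accelerated design from 0.2 mg/day. Toxicity was graded by NCI CTC v3.0. During cycle 1, patients had weekly examination, blood pressure, full blood count, biochemistry and urinalysis, plus ECGs on days 1 and 8. DLT covered drug-related toxicity in cycle 1: grade ⩾3 toxicity, repeated grade 2 toxicity needing dose reduction, or <75% of planned dose given. The MTD was the highest dose with ≤1/6 patients having a DLT, and 12 more patients were treated at the MTD.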

COc1cc2nccc(Oc3ccc(NC(=O)NC4CC4)c(Cl)c3)c2cc1C(N)=O [E7080]
Hypertension Grade 2, n patients (0.2–6.4 mg (n=21)): 0
Hypertension Grade 3, % of patients (0.2–6.4 mg (n=21)): 5%
Hypertension Grade 3, n patients (0.2–6.4 mg (n=21)): 1
Lethargy (all grades), % of patients (0.2–6.4 mg (n=21)): 14%
Lethargy (all grades), n patients (0.2–6.4 mg (n=21)): 3
Nausea (all grades), % of patients (0.2–6.4 mg (n=21)): 38%
Nausea (all grades), n patients (0.2–6.4 mg (n=21)): 8
Proteinuria (all grades), % of patients (0.2–6.4 mg (n=21)): 14%
Proteinuria (all grades), n patients (0.2–6.4 mg (n=21)): 3
Proteinuria Grade 1, % of patients (0.2–6.4 mg (n=21)): 0%
Proteinuria Grade 1, n patients (0.2–6.4 mg (n=21)): 0
Proteinuria Grade 2, % of patients (0.2–6.4 mg (n=21)): 14%
Proteinuria Grade 2, n patients (0.2–6.4 mg (n=21)): 3
Proteinuria Grade 3, % of patients (0.2–6.4 mg (n=21)): 0%
Proteinuria Grade 3, n patients (0.2–6.4 mg (n=21)): 0
Stomatitis (all grades), % of patients (0.2–6.4 mg (n=21)): 5%
Stomatitis (all grades), n patients (0.2–6.4 mg (n=21)): 1
Vomiting (all grades), n patients (0.2–6.4 mg (n=21)): 7
Abdominal pain (all grades), % of patients (12–20 mg (n=30)): 7%
Abdominal pain (all grades), n patients (12–20 mg (n=30)): 2
Anorexia (all grades), % of patients (12–20 mg (n=30)): 17%
Anorexia (all grades), n patients (12–20 mg (n=30)): 5
Constipation (all grades), % of patients (12–20 mg (n=30)): 10%
Constipation (all grades), n patients (12–20 mg (n=30)): 3
Diarrhoea (all grades), n patients (12–20 mg (n=30)): 8
Dry skin (all grades), % of patients (12–20 mg (n=30)): 10%
Dry skin (all grades), n patients (12–20 mg (n=30)): 3
Dysphonia (all grades), % of patients (12–20 mg (n=30)): 13%
Dysphonia (all grades), n patients (12–20 mg (n=30)): 4
Fatigue (all grades), % of patients (12–20 mg (n=30)): 23%
Fatigue (all grades), n patients (12–20 mg (n=30)): 7
Headache (all grades), % of patients (12–20 mg (n=30)): 7%
Headache (all grades), n patients (12–20 mg (n=30)): 2
Hypertension (all grades), % of patients (12–20 mg (n=30)): 40%
Hypertension (all grades), n patients (12–20 mg (n=30)): 12
Hypertension Grade 1, % of patients (12–20 mg (n=30)): 7%
Hypertension Grade 1, n patients (12–20 mg (n=30)): 2
Hypertension Grade 2, % of patients (12–20 mg (n=30)): 23%
Hypertension Grade 2, n patients (12–20 mg (n=30)): 7
Hypertension Grade 3, % of patients (12–20 mg (n=30)): 10%
Hypertension Grade 3, n patients (12–20 mg (n=30)): 3
Lethargy (all grades), % of patients (12–20 mg (n=30)): 17%
Lethargy (all grades), n patients (12–20 mg (n=30)): 5
Nausea (all grades), % of patients (12–20 mg (n=30)): 17%
Nausea (all grades), n patients (12–20 mg (n=30)): 5
Proteinuria (all grades), n patients (12–20 mg (n=30)): 8
Proteinuria Grade 1, % of patients (12–20 mg (n=30)): 0%
Proteinuria Grade 1, n patients (12–20 mg (n=30)): 0
Proteinuria Grade 2, % of patients (12–20 mg (n=30)): 20%
Proteinuria Grade 3, % of patients (12–20 mg (n=30)): 7%
Proteinuria Grade 3, n patients (12–20 mg (n=30)): 2
Stomatitis (all grades), % of patients (12–20 mg (n=30)): 20%
Vomiting (all grades), % of patients (12–20 mg (n=30)): 10%
Vomiting (all grades), n patients (12–20 mg (n=30)): 3
Abdominal pain (all grades), % of patients (Total (n=82)): 11%
Abdominal pain (all grades), n patients (Total (n=82)): 9
Anorexia (all grades), % of patients (Total (n=82)): 17%
Anorexia (all grades), n patients (Total (n=82)): 14
Constipation (all grades), % of patients (Total (n=82)): 17%
Constipation (all grades), n patients (Total (n=82)): 14
Diarrhoea (all grades), n patients (Total (n=82)): 28
Dry skin (all grades), % of patients (Total (n=82)): 20%
Dry skin (all grades), n patients (Total (n=82)): 16
Dysphonia (all grades), % of patients (Total (n=82)): 22%
Dysphonia (all grades), n patients (Total (n=82)): 18
Fatigue (all grades), % of patients (Total (n=82)): 18%
Fatigue (all grades), n patients (Total (n=82)): 15
Headache (all grades), % of patients (Total (n=82)): 13%
Headache (all grades), n patients (Total (n=82)): 11
Hypertension (all grades), % of patients (Total (n=82)): 40%
Hypertension Grade 1, % of patients (Total (n=82)): 7%
Hypertension Grade 2, % of patients (Total (n=82)): 22%
Hypertension Grade 2, n patients (Total (n=82)): 18
Hypertension Grade 3, % of patients (Total (n=82)): 11%
Lethargy (all grades), % of patients (Total (n=82)): 23%
Nausea (all grades), % of patients (Total (n=82)): 37%
Proteinuria (all grades), % of patients (Total (n=82)): 26%
Proteinuria (all grades), n patients (Total (n=82)): 21
Proteinuria Grade 1, % of patients (Total (n=82)): 0%
Proteinuria Grade 1, n patients (Total (n=82)): 0
Proteinuria Grade 2, % of patients (Total (n=82)): 18%
Proteinuria Grade 2, n patients (Total (n=82)): 15
Proteinuria Grade 3, % of patients (Total (n=82)): 7%
Stomatitis (all grades), % of patients (Total (n=82)): 32%
Stomatitis (all grades), n patients (Total (n=82)): 26
Vomiting (all grades), % of patients (Total (n=82)): 23%
